We go through seven molecules from ChEMBL document CHEMBL5550195, “Synthesis and in vitro evaluation of novel amino-phenylmethylene-imidazolone 5-HT2A receptor antagonists” (RSC Med Chem, 2024).

Calls of active or inactive are those of the source. No cut-off for these calls is given here.

In series [1] the target is T1, 5-hydroxytryptamine receptor 2A (Homo sapiens, UniProt P28223). In words: Displacement of [3H] Ketanserin from 5HT2A receptor (unknown origin) at 10 uM incubated for 0.5 hrs by microbeta2 plate reader assay relative to control. As to conditions: for inhibition: filed as antagonist. The gist of the method:
(§1)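 Filtration binding on 5-HT2A membranes. Serially diluted compound, with ketanserin as reference, was mixed with membrane and [3H]ketanserin, with separate nonspecific-binding wells, and shaken at 300 rpm. Mixtures were filtered through PEI-soaked GF filter plates and washed 4× with cold buffer. Filters were dried 1 h at 50 °C and bound 3H was counted by scintillation. IC50 came from dose-response fits and Ki was also reported; the top dose was 10000 nM.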
A general note: Loss of bound radioactivity is the signal in a displacement assay; it reports binding, not function.

The nature of series [2]: Kinetic solubility of compound in PBS at pH 7.4 incubated for 2 hrs in shaker by LC-MS/MS analysis. Type of series: physicochemical. The note with it: read-out: Kinetic_solubility. The gist of the method: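 Compound from 10 mM DMSO stock was added in duplicate to pH 7.4 PBS, 30 µL into 970 µL, and stirred/shaken at 1100 rpm for 2 h at room temperature. The mixture was vacuum filtered and the filtrate diluted in methanol/DMSO. Quantification was by LC-MS/MS (positive ESI, MRM) against 3 µM standards, with progesterone as positive control. The assay upper limit was 300 µM.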

Series [3] deals with T1, 5-hydroxytryptamine receptor 2A. In words: Displacement of [3H] Ketanserin from 5HT2A receptor (unknown origin) incubated for 0.5 hrs by microbeta2 plate reader assay. The gist of the method:
as §1

Series [4] has the same target. Nature of the series: Antagonist activity at 5-HT2A receptor (unknown origin) assessed as inhibition of 5-HT stimulated IP1 production incubated for 1 hr by HTRF method. The class given is functional. The gist of the method: (§2)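 IP-One HTRF immunoassay for 5-HT2A Gαq signalling. Cells were seeded at 7,500 per well and given varying doses of compound. The agonist-mode reference was serotonin and the antagonist-mode reference was methiothepin. Incubation was 1 h at 37 °C, then lysis with d2-labelled IP1 and terbium cryptate anti-IP1 antibody for 1 h at room temperature. Fluorescence was read at 615/665 nm. IP1 was quantified against a 9-point standard curve, 4-fold from 7,700 nM, run in duplicate. Values came from log(inhibitor) vs response, variable-slope fit.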
Background: Time-resolved FRET reads energy transfer from a long-lived donor to a nearby acceptor.

Series [5] has the same target. In words: Agonist activity at 5-HT2A receptor (unknown origin) assessed as IP1 accumulation at 0.0004 to 10 uM incubated for 1 hr by HTRF method. Type of series: functional. The note with it: dose 0.0004-10 µM. The gist of the method:
as §2

Series [6] shares this target. In words: Antagonist activity at 5-HT2A receptor (unknown origin) assessed as inhibition of 5-HT stimulated IP1 production at 10 uM incubated for 1 hr by HTRF method relative to control. As to conditions: filed as antagonist. The class given is functional. On the set-up: scale not given: the % may be the effect or the level left. The gist of the method: as §2

T1 sequence (P28223 whole entry): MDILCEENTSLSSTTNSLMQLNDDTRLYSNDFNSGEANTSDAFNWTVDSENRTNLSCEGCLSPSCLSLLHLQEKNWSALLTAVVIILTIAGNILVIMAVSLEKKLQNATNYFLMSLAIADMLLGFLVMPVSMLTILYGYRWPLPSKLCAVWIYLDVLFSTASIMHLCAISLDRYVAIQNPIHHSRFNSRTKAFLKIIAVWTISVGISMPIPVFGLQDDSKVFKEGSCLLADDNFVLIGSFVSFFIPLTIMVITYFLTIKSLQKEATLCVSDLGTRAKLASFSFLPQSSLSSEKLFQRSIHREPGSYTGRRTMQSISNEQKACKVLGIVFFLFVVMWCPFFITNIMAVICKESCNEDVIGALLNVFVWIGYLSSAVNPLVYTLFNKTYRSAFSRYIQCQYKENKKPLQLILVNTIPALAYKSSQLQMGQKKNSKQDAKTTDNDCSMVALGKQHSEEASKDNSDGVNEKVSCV

As for `COc1cc(/C=C2\C(=O)N=C(N)N2C)cc(OC)c1OC.Cl`, the result in series [1] was inactive. In addition, the solubility kinetic at 2 h in series [2] is not below 20 µM.

`COc1ccc(OC)c(/C=C2\N=C(N)NC2=O)c1.Cl` had an inhibition in series [1] of 95%. In series [3], the Ki was 233 nM. For the same molecule, the half-inhibitory concentration (IC50) in series [4] amounted to 887 nM. Moreover, the outcome in series [5] was inactive. Also, in series [6], the Activity was determined as 93%. Also, in series [2], the solubility kinetic at 2 h is not below 20 µM.

As to `COc1cc(/C=C2\N=C(N)NC2=O)cc(OC)c1OC.Cl`, the outcome in series [1] was inactive. The solubility kinetic at 2 h in series [2] was not below 20 µM.

`COc1ccc(OC)c(/C=C2\C(=O)N=C(N)N2C)c1.Cl` showed a Ki in series [3] of more than 3880 nM. In addition, the solubility kinetic at 2 h in series [2] was not below 20 µM.

With `COc1cc(/C=C2\C(=O)N(C)C(=N)N2C)cc(OC)c1OC.Cl`, the outcome in series [1] was inactive. The solubility kinetic at 2 h in series [2] was not below 20 µM.

As to `COc1cc(/C=C2\C(=O)N=C(N)N2C)c(OC)cc1Br.Cl`, the solubility kinetic at 2 h in series [2] was not below 20 µM.

With `COc1cc(/C=C2\N=C(N)NC2=O)c(OC)cc1Br.Cl`, the inhibition in series [1] stood at 97%. In addition, the Ki in series [3] is 19 nM. Also, the IC50 in series [4] is 58 nM. Also, in series [5], the outcome was inactive. For the same molecule, the Activity in series [6] stood at 100%. Also, the solubility kinetic at 2 h in series [2] was not below 20 µM.

For orientation: inhibition means the relative decrease from the control value, in per cent. One may read the Ki as the dissociation constant of the complex between target and ligand, obtained from inhibition or displacement. A word on the IC50: it is the concentration at which inhibition is half-maximal.
